From ChEMBL document CHEMBL3108710, “Discovery of a novel class of dimeric Smac mimetics as potent IAP antagonists resulting in a clinical candidate for the treatment of cancer (AZD5582)” (J Med Chem, 2013)
Blank lines part the entries; values can stand above or below the molecule they belong to. Calls of active or inactive are those of the source. The rule behind the calls is not given here.

Columns and labels:
[1] = AUC in Han Wistar rat at 0.8 mg/kg, iv by LC-MS/MS analysis; assay type: ADME, organism-based; set-up: dose 0.8 mg/kg, route intravenous; conditions: plasma
How it was run: (§1)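 Rat PK after a single intravenous bolus. Parameters derived from plasma levels: total plasma clearance, steady-state volume of distribution, half-life and AUC.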

[2] = Elimination half life in Han Wistar rat at 0.8 mg/kg, iv by LC-MS/MS analysis; assay type: ADME, organism-based; set-up: dose 0.8 mg/kg, route intravenous; conditions: in vivo, read-out: beta t1/2 (converted); how it was run: as §1
[3] = Volume of distribution at steady state in Han Wistar rat at 0.8 mg/kg, iv by LC-MS/MS analysis; assay type: ADME, organism-based; set-up: dose 0.8 mg/kg, route intravenous; conditions: in vivo, read-out: Vdss; how it was run: as §1
[4] = Total plasma clearance in Han Wistar rat at 0.8 mg/kg, iv by LC-MS/MS analysis; assay type: ADME, organism-based; set-up: dose 0.8 mg/kg, route intravenous; how it was run: as §1
MDA-MB-231 [5] = test: Antiproliferative activity against human MDA-MB-231 cells assessed as growth inhibition after 48 hrs by Alamar Blue assay; assay type: functional; conditions: MDA-MB-231, 48 h
[6] = target: T1, Baculoviral IAP repeat-containing protein 2 (Homo sapiens, UniProt Q13490); test: Binding affinity to cIAP1 in human MDA-MB-231 cells assessed as induction of protein degradation after 1 hr by ELISA; assay type: cell-based
[7] = AUC in Han Wistar rat at 1 mg/kg, iv by LC-MS/MS analysis; assay type: ADME, organism-based; set-up: dose 1 mg/kg, route intravenous; conditions: plasma; how it was run: as §1
[8] = Elimination half life in Han Wistar rat at 1 mg/kg, iv by LC-MS/MS analysis; assay type: ADME, organism-based; set-up: dose 1 mg/kg, route intravenous; conditions: in vivo, read-out: beta t1/2 (converted); how it was run: as §1
[9] = Volume of distribution at steady state in Han Wistar rat at 1 mg/kg, iv by LC-MS/MS analysis; assay type: ADME, organism-based; set-up: dose 1 mg/kg, route intravenous; conditions: in vivo, read-out: Vdss; how it was run: as §1
[10] = Total plasma clearance in Han Wistar rat at 1 mg/kg, iv by LC-MS/MS analysis; assay type: ADME, organism-based; set-up: dose 1 mg/kg, route intravenous; how it was run: as §1
BT-549 = test: Growth inhibition of human BT549 cells; assay type: functional, cell-based
647-V = test: Growth inhibition of human 647V cells; assay type: functional, cell-based
MIA PaCa-2 = test: Growth inhibition of human MIAPaCa2 cells; assay type: functional, cell-based
Homo sapiens = species on record: Homo sapiens; test: Growth inhibition of human 97-7 cells; assay type: functional
MDA-MB-231 [11] = test: Antitumor activity against human MDA-MB-231 cells xenografted in CB17 SCID mouse assessed as tumor growth inhibition at 0.1 to 3 mg/kg, iv administered once a week for 2 weeks measured twice a week for 78 days; assay type: functional, organism-based
How it was run: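 MDA-MB-231 tumors were implanted orthotopically in mice and grown to about 120 mm³ average. Vehicle or compound was then given intravenously once weekly for 2 weeks, at 0.1, 0.5 or 3.0 mg/kg. Tumor volume was measured twice weekly for 78 days and reported as geometric mean ± SE.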

Mus musculus [12] = test: Induction of caspase-3 cleavage in tumor of CB17 SCID mouse xenografted with human MDA-MB-231 cells at 0.05 to 3 mg/kg, iv after 4 to 18 hrs by ELISA; assay type: functional, organism-based
How it was run: (§2)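 Mice bearing MDA-MB-231 xenografts received a single intravenous dose. Intratumoral cIAP1 protein and cleaved caspase-3 levels were measured at 4, 6 and 18 h postdose.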

Mus musculus [13] = test: Induction of cIAP1 degradation in tumor of CB17 SCID mouse xenografted with human MDA-MB-231 cells at 0.05 to 3 mg/kg, iv up to 18 hrs by ELISA; assay type: functional, organism-based; how it was run: as §2
MDA-MB-231 [14] = test: Induction of apoptosis in human MDA-MB-231 cells assessed as cell death at 0.5 to 1.5 nM preincubated for 1 to 3 hrs followed by compound-washout measured after 72 hrs by MTS assay; assay type: functional, cell-based
How it was run: (§3)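 MDA-MB-231 cells were exposed to increasing compound concentrations for 1 or 3 h, rinsed, then given drug-free medium. Active caspase-3 per well was read at 24 h total. Survival was measured by MTS at 72 h total; 0% survival means complete cell death.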

MDA-MB-231 [15] = test: Induction of apoptosis in human MDA-MB-231 cells assessed as caspase-3 cleavage at 0.5 to 1.5 nM preincubated for 1 to 3 hrs followed by compound-washout measured after 24 hrs by luciferase reporter gene assay; assay type: functional, cell-based; how it was run: as §3
[16] = target: T2, E3 ubiquitin-protein ligase XIAP (Homo sapiens, UniProt P98170); test: Inhibition of XIAP-caspase-9 interaction in human MDA-MB-231 cells at 1 uM after 4 hrs by immunoprecipitation assay; assay type: cell-based
How it was run: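 MDA-MB-231 cells were left untreated or exposed to 1 μM compound for 4 h. Caspase-9 was immunoprecipitated from the lysates, and caspase-9–XIAP complexes were detected by blotting.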

[17] = target: T2, E3 ubiquitin-protein ligase XIAP; test: Binding affinity to XIAP in human MDA-MB-231 cells assessed as effect on protein level at 0.1 to 100 nM after 4 hrs by Western blotting analysis; assay type: cell-based
How it was run: (§4)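 MDA-MB-231 cells were treated with a range of compound concentrations. IAP protein levels were assessed by western blot: cIAP2 after 1 h, XIAP after 4 h.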

[18] = target: T3, Baculoviral IAP repeat-containing protein 3 (Homo sapiens, UniProt Q13489); test: Binding affinity to cIAP2 in human MDA-MB-231 cells assessed as induction of protein degradation at 0.03 to 1 nM after 1 hr by Western blotting analysis; assay type: cell-based; how it was run: as §4
[19] = target: T1, Baculoviral IAP repeat-containing protein 2; test: Binding affinity to cIAP1 in human MDA-MB-231 cells assessed as induction of protein degradation after 1 hr by Western blotting analysis; assay type: cell-based
[20] = Aqueous solubility of the compound at pH 4 to 6; assay type: physicochemical
[21] = Chemical stability of the compound assessed as amide hydrolysis at pH >8; assay type: physicochemical
[22] = Chemical stability of the compound assessed as amide hydrolysis at pH 1; assay type: physicochemical; conditions: buffer
[23] = Photostability of the compound; assay type: physicochemical
[24] = Hydrolytic stability of the compound at pH 4 to 6; assay type: physicochemical; conditions: buffer
[25] = target: T2, E3 ubiquitin-protein ligase XIAP; test: Displacement of AbuRPFK-5FAM from GST-tagged XIAP BIR2 domain ([…] to P260) (unknown origin) after 20 mins by fluorescence polarization assay
How it was run: (§5)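 Competitive fluorescence polarization binding assay. Measures displacement of a 5-carboxyfluorescein-tagged synthetic peptide from the AVPI groove of the isolated BIR domain.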

[26] = target: T3, Baculoviral IAP repeat-containing protein 3; test: Displacement of AbuRPFK-5FAM from GST-tagged cIAP2 BIR3 domain (I235 to A336) (unknown origin) after 20 mins by fluorescence polarization assay; how it was run: as §5
[27] = AUC in Han Wistar rat at 0.5 mg/kg, iv by LC-MS/MS analysis; assay type: ADME, organism-based; set-up: dose 0.5 mg/kg, route intravenous; conditions: plasma; how it was run: as §1
[28] = Elimination half life in Han Wistar rat at 0.5 mg/kg, iv by LC-MS/MS analysis; assay type: ADME, organism-based; set-up: dose 0.5 mg/kg, route intravenous; conditions: in vivo, read-out: beta t1/2 (converted); how it was run: as §1
[29] = Volume of distribution at steady state in Han Wistar rat at 0.5 mg/kg, iv by LC-MS/MS analysis; assay type: ADME, organism-based; set-up: dose 0.5 mg/kg, route intravenous; conditions: in vivo, read-out: Vdss; how it was run: as §1
[30] = Total plasma clearance in Han Wistar rat at 0.5 mg/kg, iv by LC-MS/MS analysis; assay type: ADME, organism-based; set-up: dose 0.5 mg/kg, route intravenous; how it was run: as §1
[31] = Apparent permeability from apical to basolateral side in human Caco2 cells; assay type: ADME, cell-based; conditions: Caco-2
[32] = target: T2, E3 ubiquitin-protein ligase XIAP; test: Displacement of AbuRPFK-5FAM from GST-tagged XIAP BIR3 domain (N252 to E350) (unknown origin) after 20 mins by fluorescence polarization assay; how it was run: as §5
[33] = target: T1, Baculoviral IAP repeat-containing protein 2; test: Displacement of AbuRPFK-5FAM from GST-tagged cIAP1 BIR3 domain (L250 to G350) (unknown origin) after 20 mins by fluorescence polarization assay; how it was run: as §5

T1 sequence (Q13490 whole entry): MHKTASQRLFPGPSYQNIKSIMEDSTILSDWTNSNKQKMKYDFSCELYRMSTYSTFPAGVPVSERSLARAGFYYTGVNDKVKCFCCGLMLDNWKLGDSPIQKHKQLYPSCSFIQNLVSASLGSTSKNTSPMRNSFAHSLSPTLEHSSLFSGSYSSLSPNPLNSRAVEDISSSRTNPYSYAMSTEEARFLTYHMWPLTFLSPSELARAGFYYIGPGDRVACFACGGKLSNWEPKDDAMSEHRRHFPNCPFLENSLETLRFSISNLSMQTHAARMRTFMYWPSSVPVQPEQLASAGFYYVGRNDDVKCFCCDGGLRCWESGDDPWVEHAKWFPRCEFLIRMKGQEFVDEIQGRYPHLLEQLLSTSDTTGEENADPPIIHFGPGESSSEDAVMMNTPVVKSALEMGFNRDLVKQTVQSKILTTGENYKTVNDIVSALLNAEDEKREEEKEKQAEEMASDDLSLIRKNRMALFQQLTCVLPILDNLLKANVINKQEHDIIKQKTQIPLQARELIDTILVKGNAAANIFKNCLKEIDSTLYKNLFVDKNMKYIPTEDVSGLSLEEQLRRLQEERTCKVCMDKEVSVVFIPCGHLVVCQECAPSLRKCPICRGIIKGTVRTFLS
T2 sequence (P98170 whole entry): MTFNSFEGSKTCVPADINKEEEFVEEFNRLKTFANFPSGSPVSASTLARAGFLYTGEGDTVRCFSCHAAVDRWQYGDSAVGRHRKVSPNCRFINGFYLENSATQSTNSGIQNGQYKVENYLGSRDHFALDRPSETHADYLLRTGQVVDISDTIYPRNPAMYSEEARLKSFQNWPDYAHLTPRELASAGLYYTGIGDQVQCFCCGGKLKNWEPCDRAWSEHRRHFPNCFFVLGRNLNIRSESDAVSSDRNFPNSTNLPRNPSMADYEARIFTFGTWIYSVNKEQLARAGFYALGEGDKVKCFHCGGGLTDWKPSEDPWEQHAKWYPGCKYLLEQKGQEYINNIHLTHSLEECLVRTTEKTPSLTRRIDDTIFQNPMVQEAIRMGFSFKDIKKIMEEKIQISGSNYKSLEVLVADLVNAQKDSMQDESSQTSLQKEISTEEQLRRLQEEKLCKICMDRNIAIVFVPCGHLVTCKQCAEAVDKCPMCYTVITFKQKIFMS
T3 sequence (Q13489 whole entry): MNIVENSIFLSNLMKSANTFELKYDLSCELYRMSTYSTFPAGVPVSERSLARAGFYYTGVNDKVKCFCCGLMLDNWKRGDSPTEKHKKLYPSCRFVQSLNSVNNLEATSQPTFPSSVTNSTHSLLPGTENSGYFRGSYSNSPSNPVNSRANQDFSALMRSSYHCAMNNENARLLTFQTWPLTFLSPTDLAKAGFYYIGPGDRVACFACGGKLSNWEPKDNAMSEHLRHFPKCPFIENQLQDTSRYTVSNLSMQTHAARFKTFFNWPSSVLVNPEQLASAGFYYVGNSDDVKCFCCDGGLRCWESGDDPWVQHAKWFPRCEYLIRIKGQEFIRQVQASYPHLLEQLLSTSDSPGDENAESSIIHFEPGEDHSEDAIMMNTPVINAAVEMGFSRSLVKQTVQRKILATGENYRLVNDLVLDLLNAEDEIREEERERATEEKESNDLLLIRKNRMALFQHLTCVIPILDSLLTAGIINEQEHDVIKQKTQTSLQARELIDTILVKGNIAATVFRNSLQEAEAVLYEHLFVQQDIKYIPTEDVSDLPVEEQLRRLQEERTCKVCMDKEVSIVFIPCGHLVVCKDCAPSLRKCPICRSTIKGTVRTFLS

- AUC [1]: 262 ng·h/mL
- half-life [2]: 3.6 h
- Vd [3]: 1.4 L/kg
- clearance [4]: 45 mL/min/kg
- GI50 (MDA-MB-231 [5]): < 0.1 nM
- EC50 [6]: 0.1 nM
Compound: CN[C@@H](C)C(=O)N[C@H](C(=O)N1CCC[C@H]1C(=O)N[C@H]1c2ccccc2C[C@H]1OCCCCCCO[C@@H]1Cc2ccccc2[C@@H]1NC(=O)[C@@H]1CCCN1C(=O)[C@@H](NC(=O)[C@H](C)NC)C1CCCCC1)C1CCCCC1

- AUC [7]: 206 ng·h/mL
- half-life [8]: 1.2 h
- Vd [9]: 1.9 L/kg
- clearance [10]: 80 mL/min/kg
- GI50 (MDA-MB-231 [5]): < 0.1 nM
- EC50 [6]: 0.6 nM
Compound: CN[C@@H](C)C(=O)N[C@H](C(=O)N1CCC[C@H]1C(=O)N[C@H]1c2ccccc2C[C@H]1OCCOCCO[C@@H]1Cc2ccccc2[C@@H]1NC(=O)[C@@H]1CCCN1C(=O)[C@@H](NC(=O)[C@H](C)NC)C1CCCCC1)C1CCCCC1

- inhibition [16]: Active
- Activity [17]: inactive
- Activity [18]: Active
- Activity [19]: Dose-dependent effect
Compound: CN[C@@H](C)C(=O)N[C@H](C(=O)N1CCC[C@H]1C(=O)N[C@H]1c2ccccc2C[C@H]1OCC#CC#CCO[C@@H]1Cc2ccccc2[C@@H]1NC(=O)[C@@H]1CCCN1C(=O)[C@@H](NC(=O)[C@H](C)NC)C1CCCCC1)C1CCCCC1 [listing 1 of 2 here]
- growth inhibition (GI) (BT-549): Active
- growth inhibition (GI) (647-V): Active
- growth inhibition (GI) (MIA PaCa-2): Active
- growth inhibition (GI) (Homo sapiens): Active
- TGI (MDA-MB-231 [11]): Active
- Activity (Mus musculus [12]): Active
- Activity (Mus musculus [13]): Active
- Activity (MDA-MB-231 [14]): Active
- Activity (MDA-MB-231 [15]): Active

- solubility [20]: > 7000 µg/mL
Compound: CN[C@@H](C)C(=O)N[C@H](C(=O)N1CCC[C@H]1C(=O)N[C@H]1c2ccccc2C[C@H]1OCC#CC#CCO[C@@H]1Cc2ccccc2[C@@H]1NC(=O)[C@@H]1CCCN1C(=O)[C@@H](NC(=O)[C@H](C)NC)C1CCCCC1)C1CCCCC1.Cl.Cl

- Stability [21]: Unstable
- Stability [22]: Unstable
- Stability [23]: Stable
- Stability [24]: Stable
- IC50 [25]: 21 nM
- IC50 [26]: 21 nM
- AUC [27]: 166 ng·h/mL
- half-life [28]: 0.5 h
- Vd [29]: 0.8 L/kg
- clearance [30]: 50 mL/min/kg
- Papp A→B [31]: < 0.1 ×10⁻⁶ cm/s
- GI50 (MDA-MB-231 [5]): < 0.06 nM
- EC50 [6]: 0.1 nM
- IC50 [32]: 15 nM
- IC50 [33]: 15 nM
Compound: CN[C@@H](C)C(=O)N[C@H](C(=O)N1CCC[C@H]1C(=O)N[C@H]1c2ccccc2C[C@H]1OCC#CC#CCO[C@@H]1Cc2ccccc2[C@@H]1NC(=O)[C@@H]1CCCN1C(=O)[C@@H](NC(=O)[C@H](C)NC)C1CCCCC1)C1CCCCC1 [listing 2 of 2 here]
